Screens (PubChem BioAssay)
mABHD4 FP = inhibitors of mouse ABHD4. AID 720543. 0.54% of 370,000 active. inhibition, % at 8.92 µM. Q8VD66. purified mABHD4, FP-Rh probe fluorescence polarization;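 active = inhibition exceeding the mean over every tested compound plus 3 SD, cut at about 30% in these data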
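Test system: mABHD4 protein | Buffer or medium: HEPES pH 7.0 buffer, 150 mM NaCl, 0.01% Pluronic F-127 | Probe or stimulus: FP-Rh fluorescent activity-based probe, added after compound pre-incubation | Timing: Pre-incubation 45 min, probe exposure 60 min, at 25 °C | Technique: Fluorescence polarization, excitation 525 nm, emission 598 nm, BODIPY TMR filters | Repeats: Single well per compound (singlicate)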
SIAE inh = inhibitors of human sialic acid acetylesterase SIAE; Q9HAT2; SIAE FP-Rh probe binding, fluorescence polarization; inhibition, % at 9.66 µM; 0.69% of 370,000 active; AID 1053197;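 active = inhibition above a cutoff: mean of compounds within the control limits plus 3 SD of those, cut at about 17% in these data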
PRMT1 inh = PRMT1 (human) inhibition, primary screen; Q99873; recombinant PRMT1, activity-based probe fluorescence polarization; inhibition, % at 2.79 µM; 1.3% of 370,000 active;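 active = inhibition above about 21% made by adding two undisclosed values, limit read from the data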
TCR-CD3 inh = inhibitors of human TCR-CD3 interaction. TAMRA-labeled TCR probe fluorescence, biochemical. inhibition, % at 9.4 µM. 0.37% of 360,000 active. AID 651800;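 also: recombinant mutant TCR 2C K166C tagged with TAMRA read by polarization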
HTRA1 inhibitor = inhibitors of human serine peptidase HTRA1 | inhibition, % at 5.96 µM | 0.5% of 340,000 active | recombinant HTRA1, FP-rhodamine activity-based probe, fluorescence polarization | AID 504803 | Q92743; in the data active = inhibition above about 36%
Target sequence (Q92743 whole entry, looked up): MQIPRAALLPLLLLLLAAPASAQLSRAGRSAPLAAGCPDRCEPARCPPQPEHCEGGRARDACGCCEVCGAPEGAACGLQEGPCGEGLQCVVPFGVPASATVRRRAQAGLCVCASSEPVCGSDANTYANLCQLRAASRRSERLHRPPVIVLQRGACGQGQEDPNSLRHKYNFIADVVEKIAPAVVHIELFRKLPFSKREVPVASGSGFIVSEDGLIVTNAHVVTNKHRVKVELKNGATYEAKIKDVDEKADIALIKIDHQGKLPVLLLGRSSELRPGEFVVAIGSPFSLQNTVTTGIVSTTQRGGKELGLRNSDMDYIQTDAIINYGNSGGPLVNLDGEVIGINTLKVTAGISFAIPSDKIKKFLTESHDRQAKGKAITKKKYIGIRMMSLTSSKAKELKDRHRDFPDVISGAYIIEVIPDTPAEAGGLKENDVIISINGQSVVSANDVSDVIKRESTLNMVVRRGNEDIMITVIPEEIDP
PAD4 FP inh = inhibitors of human PAD4; Q9UM07; recombinant PAD4, RCA probe fluorescence polarization; inhibition, % at 6.36 µM; 0.41% of 330,000 active;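 active = percent inhibition above a cutoff equal to the mean of all tested compounds plus 3 SD, cut at about 15% in these data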
BSA probe FL = BSA probe counter-screen for TCR-CD3 inhibitors. 10% of 1,200 active. inhibition, % at 9.4 µM. shares compounds with TCR-CD3 inh. TAMRA-labeled BSA probe fluorescence counterscreen; in the data active = inhibition above about 23%
TCR-CD3 conf = TCR-CD3 interaction inhibition, confirmation; 48% of 1,200 active; TAMRA-labeled TCR probe fluorescence binding assay; shares compounds with TCR-CD3 inh; inhibition, % at 9.4 µM
Large screens that a line does not name were inactive (follow-up assays come after a bar, where shown). A selection: hits, their analogues and other compounds. The true share with any hit is near 2.9%. Rule as the data show it, unless noted: active = inhibition above about 19%; inactive = the rest.

CN(CCOC(=O)CCCc1ccccc1)C1CN(Cc2cn(Cc3ccccc3F)nn2)S(=O)(=O)C1 (stereo not given)	none (no result: TCR-CD3 inh, HTRA1 inhibitor, PAD4 FP inh)
Cc1cc(C)nc(N2CCN(C(=O)CSc3nc4ccccc4nc3N3CC(C)OC(C)C3)CC2)n1 (stereo not given)	none (no result: TCR-CD3 inh, HTRA1 inhibitor, PAD4 FP inh)
COc1ccc(Cl)cc1C(=O)NC(=S)Nc1cc(-c2nc3ccccc3[nH]2)ccc1C	TCR-CD3 inh 46.7 | BSA probe FL inactive | TCR-CD3 conf inactive
Cc1ccc(-c2nc3c(C)cc(Br)cn3c2Cc2ccsc2)cc1	TCR-CD3 inh 23 (no result: HTRA1 inhibitor, PAD4 FP inh) | BSA probe FL inactive | TCR-CD3 conf inactive
CC(C)c1ccc(NC(=O)C(c2ccccc2)N2CCOCC2)cc1 (stereo not given)	TCR-CD3 inh 24 | BSA probe FL inactive | TCR-CD3 conf inactive
COc1ccc(NC(=O)NNC(=O)c2cc3ccccc3cc2O)cc1	TCR-CD3 inh 24.7 | BSA probe FL inactive | TCR-CD3 conf 22.1
OCc1cc(Br)ccc1OCc1nc2ccccc2s1	none (no result: mABHD4 FP, SIAE inh, PRMT1 inh, TCR-CD3 inh)
CCNC(=S)NNC(=O)c1cccn(Cc2ccc(Cl)cc2Cl)c1=O	TCR-CD3 inh 20.1 | BSA probe FL inactive | TCR-CD3 conf inactive
Cc1[nH]nc2c1C(c1ccc(Br)cc1)N(Cc1ccccc1)C2=O (stereo not given)	none (no result: HTRA1 inhibitor, PAD4 FP inh)
O=C(CSc1cccc2cccnc12)N/N=C/c1cccc(O)c1	none
COC(=O)[C@]12C[C@H](CC(=O)N3CCSCC3)C(=O)N(Cc3ccc(Cl)cc3Cl)C1=C[C@H](C(C)(C)C)O[C@@H]2C	none (no result: TCR-CD3 inh, HTRA1 inhibitor, PAD4 FP inh)
COc1ccc2c(c1)CNC2CS(=O)(=O)NCc1ccc(F)cc1 (stereo not given)	none (no result: TCR-CD3 inh, HTRA1 inhibitor, PAD4 FP inh)
Cn1ccnc1SCC(=O)c1ccc2ccccc2c1	none
CC(=O)NNC(=S)NC(=O)c1ccc(C)cc1	TCR-CD3 inh 23.2 | BSA probe FL inactive | TCR-CD3 conf 19.6
O=S1(=O)c2c(cccc2N2CCSCC2)Oc2ccccc2CN1Cc1cn(Cc2cccc(C(F)(F)F)c2)nn1	none (no result: TCR-CD3 inh, HTRA1 inhibitor, PAD4 FP inh)
CCc1ccccc1NC(=S)NNC(=O)c1ccccc1Cl	none
COc1ccccc1OCC(=O)NNC(=O)CCCC(=O)NNC(=O)COc1ccccc1OC	TCR-CD3 inh 25.6 | BSA probe FL inactive | TCR-CD3 conf inactive
CCC(=O)Nc1ccc(/C(C)=N/NC(=O)c2c(-c3ccccc3Cl)noc2C)cc1	TCR-CD3 inh 21.4 | BSA probe FL inactive | TCR-CD3 conf inactive
COc1ccccc1NC(=O)/C=C\c1ccco1	none
CCN(CC)S(=O)(=O)c1ccc(NC(=O)Nc2cccc(C(F)(F)F)c2)cc1	TCR-CD3 inh 81 | BSA probe FL 24 | TCR-CD3 conf 54
O=C(CSc1nc2scc(-c3ccco3)c2c(=O)n1-c1ccccc1)NCC1CCCO1 (stereo not given)	none
COc1cc(N(C(C)=O)c2ccc(O)cc2)c2ncccc2c1	none (no result: PAD4 FP inh)
CCC1=NN(C(=O)c2ccc(Br)cc2)C(O)(c2ccccc2)C1 (stereo not given)	none
C=CCN1C(=O)[C@@H](CC(=O)NCc2ccc(C)o2)[C@]2(C(=O)OC)CCCCC=C12	none (no result: TCR-CD3 inh, HTRA1 inhibitor, PAD4 FP inh)
O=C(N=C1N(Cc2ccccc2)C[C@]2(C=C3CCCCC3n3c(=O)n(-c4ccccc4)c(=O)n32)N1C(=O)OCc1ccccc1)c1ccccc1 (stereo not given in full)	none (no result: TCR-CD3 inh, HTRA1 inhibitor, PAD4 FP inh)
Cn1c(=O)n(C)c2cc(/C=N/N=C3/NC(=O)C(CC(=O)O)S3)ccc21 (stereo not given)	TCR-CD3 inh 41.4 | BSA probe FL inactive | TCR-CD3 conf 21.5
O=C(CCNC(=O)c1ccc(Br)cc1)NNC(=O)c1ccccc1O	TCR-CD3 inh 22.5 | BSA probe FL inactive | TCR-CD3 conf 20.4
O=C(NNC(=O)c1nn(-c2ccc(F)cc2)ccc1=O)Nc1cccc(Cl)c1	TCR-CD3 inh 34.4 (no result: HTRA1 inhibitor) | BSA probe FL inactive | TCR-CD3 conf 25.6
Cc1nc(NC(=O)CSc2nc(N)cc(N)n2)sc1C	none
CC(=O)Nc1cccc(C(C)C2=CCCCC2)c1 (stereo not given)	none (no result: TCR-CD3 inh, HTRA1 inhibitor, PAD4 FP inh)
CCOc1cccc(/C=C(/C#N)c2nc3ccccc3[nH]2)c1OCC(=O)O	none
CCOC(=O)CC[C@H]1CC[C@]2(CCCN(S(=O)(=O)C3CCCCC3)C2)O1	none (no result: TCR-CD3 inh, HTRA1 inhibitor, PAD4 FP inh)
N#CCC(=O)Nc1ccc(C(=O)OCC(=O)Nc2cc(-c3ccccc3)nn2-c2ccccc2)cc1	TCR-CD3 inh 52.3 (no result: PAD4 FP inh) | BSA probe FL inactive | TCR-CD3 conf 21.3
Cc1ccccc1NS(=O)(=O)c1ccc(C(=O)N2CCC2)cc1	TCR-CD3 inh 20.3 | BSA probe FL inactive | TCR-CD3 conf inactive
O=C(O)C1=CC[C@@H](c2ccc(Cl)cc2)N(S(=O)(=O)c2ccc(Cl)cc2)[C@H]1c1ccccc1	TCR-CD3 inh 36 | BSA probe FL inactive | TCR-CD3 conf inactive
CCn1c(C)nc2cc(C(=O)NNC(=S)NC(=O)c3ccc(OC)cc3)ccc21	TCR-CD3 inh 35.6 | BSA probe FL inactive | TCR-CD3 conf 31.6
CCN(CC)c1ccc(/C=c2\sc3nc4ccccc4n3c2=O)c(O)c1	TCR-CD3 inh 28.1 (no result: PAD4 FP inh) | BSA probe FL 28.0 | TCR-CD3 conf 20.5
COC(=O)Nc1ccc(S(=O)(=O)NNC(=O)c2c(O)c3ccccc3[nH]c2=O)cc1	TCR-CD3 inh 23.6 | BSA probe FL inactive | TCR-CD3 conf 25.9
Nc1c(/C=C2/C=CC(=O)C(O)=C2)c(=O)nc2sc(CC(=O)N3CCCCC3)nn12	TCR-CD3 inh 26.2 | BSA probe FL inactive | TCR-CD3 conf 41.8
COC(=O)[C@]12C[C@H](CC(=O)N3CCOCC3)C(=O)N(Cc3ccco3)C1=C[C@H](C(C)(C)C)O[C@@H]2C	none (no result: TCR-CD3 inh, HTRA1 inhibitor, PAD4 FP inh)
Cc1c(N2C(=O)/C(=C3/C(=O)N(C)c4ccccc43)SC2=S)c(=O)n(-c2ccccc2)n1C	none
CCOC(=O)c1cnc(Cc2ccccc2)[nH]c1=O	TCR-CD3 inh 33 | BSA probe FL inactive | TCR-CD3 conf inactive
COCCN(C(=O)COC(=O)c1cc2c(s1)CCC2)c1c(N)n(Cc2ccccc2)c(=O)[nH]c1=O	TCR-CD3 inh 26.5 | BSA probe FL inactive | TCR-CD3 conf 37.2
COc1ccc(CN2CN3Cc4ccc(C)cc4C3CS2(=O)=O)cc1 (stereo not given)	none (no result: TCR-CD3 inh, HTRA1 inhibitor, PAD4 FP inh)
CS(=O)(=O)N(Cc1ccc(C(=O)NN=C2CCCCCC2)cc1)c1ccccc1	TCR-CD3 inh 32.6 | BSA probe FL inactive | TCR-CD3 conf inactive
O=C(NNC(=S)Nc1ccccc1)NNC(=S)Nc1ccccc1	TCR-CD3 inh 30 | BSA probe FL inactive | TCR-CD3 conf inactive
O=C(Nc1ccccc1)c1ccccc1NC(=O)c1ccccc1[N+](=O)[O-]	none
CC(=O)c1ccc(S(=O)(=O)Nc2cccc(-n3cnnn3)c2)cc1	TCR-CD3 inh 20 | BSA probe FL inactive | TCR-CD3 conf inactive
Cc1ccc(N2CC(C(=O)NCc3cccs3)CC2=O)cc1C (stereo not given)	none
Cc1cc(C)nc(SCCC(=O)Nc2ccccc2C)n1	TCR-CD3 inh 107.2 | BSA probe FL inactive | TCR-CD3 conf inactive
O=C(COC(=O)c1cc(-c2cccs2)nn1-c1ccccc1)Nc1ccc(F)c([N+](=O)[O-])c1	TCR-CD3 inh 21.1 | BSA probe FL inactive | TCR-CD3 conf inactive
